Assay results as given in ChEMBL document CHEMBL4014266, “Anti-Neurodegenerative Biflavonoid Glycosides from Impatiens balsamina” (J Nat Prod, 2017).

How the values were obtained:
[1] = test system: SK-MEL-2; experiment: Cytotoxicity against human SK-MEL-2 cells after 48 hrs by SRB assay; format: functional, cell-based; conditions: SK-MEL-2, 48 h
Method in brief: (§1)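 Quantitative staining of cellular protein with sulforhodamine B across human tumour lines A549, SK-OV-3, SK-MEL-2 and Bt549; IC50 derived. Etoposide served as positive control.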

[2] = Cytotoxicity against rat C6 cells assessed as cell viability at 20 uM after 24 hrs by MTT assay relative to control; format: cell-based; conditions: read-out: Activity
Method in brief: (§2)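 C6 cells seeded at 1 × 10^5 cells/well; after 1 d switched to serum-free DMEM with 20 μM compound for 24 h. NGF in conditioned medium measured by ELISA as percent of untreated control (100%); viability by MTT as percent. 6-shogaol as positive control.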

[3] = test system: C6; experiment: Neuroprotective activity in rat C6 cells assessed as NGF secretion at 20 uM after 24 hrs by ELISA relative to control; format: functional; method in brief: as §2
[4] = test system: A549; experiment: Cytotoxicity against human A549 cells after 48 hrs by SRB assay; format: functional, cell-based; conditions: A549, 48 h; method in brief: as §1
[5] = test system: SK-OV-3; experiment: Cytotoxicity against human SKOV3 cells after 48 hrs by SRB assay; format: functional, cell-based; conditions: SK-OV-3, 48 h; method in brief: as §1
[6] = test system: BT-549; experiment: Cytotoxicity against human BT549 cells after 48 hrs by SRB assay; format: functional, cell-based; conditions: BT-549, 48 h; method in brief: as §1
[7] = test system: BV-2; experiment: Antiinflammatory activity in mouse BV2 cells assessed as inhibition of LPS-induced nitrite production after 24 hrs by Griess assay; format: functional, cell-based; conditions: BV-2, 24 h
Method in brief: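 BV-2 microglia seeded at 4 × 10^4 cells/well, exposed to graded doses of compounds with LPS stimulation. Nitrite quantified against a sodium nitrite standard curve; IC50 taken as the concentration giving 50% inhibition of NO production. L-NMMA as positive control. Mean ± SD of three independent experiments.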

[8] = Cytotoxicity against mouse BV2 cells assessed as cell viability at 20 uM after 24 hrs by MTT assay relative to control; format: cell-based, BV-2; conditions: read-out: Activity
Method in brief: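 BV-2 cells seeded at 4 × 10^4 cells/well, treated with 20 μM compound; viability read by MTT and expressed as percent. Mean ± SD of three independent experiments.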

| SMILES | IC50 [1] | viability at 24 h, 20 µM [2] | Activity [3] | IC50 [4] | IC50 [5] | IC50 [6] | IC50 [7] | viability at 24 h, 20 µM [8] |
| --- | --- | --- | --- | --- | --- | --- | --- | --- |
| C[C@@H]1O[C@@H](OC[C@H]2O[C@@H](Oc3c(-c4ccc(O)cc4)oc4c([C@]56O[C@@]5(c5ccc(O)cc5)Oc5cc(O)cc(O)c5C6=O)c(O)cc(O)c4c3=O)[C@H](O)[C@@H](O)[C@@H]2O)[C@H](O)[C@H](O)[C@H]1O | > 10 µM | 109% | 74.27% | > 10 µM | > 10 µM | > 10 µM | 31 µM | 100% |
| C[C@@H]1O[C@@H](OC[C@H]2O[C@@H](Oc3c(-c4ccc(O)cc4)oc4c([C@@]56O[C@]5(c5ccc(O)cc5)Oc5cc(O)cc(O)c5C6=O)c(O)cc(O)c4c3=O)[C@H](O)[C@@H](O)[C@@H]2O)[C@H](O)[C@H](O)[C@H]1O | > 10 µM | 102% | 88.36% | > 10 µM | > 10 µM | > 10 µM | 39.2 µM | 99.9% |
| O=c1c(O[C@@H]2O[C@H](CO)[C@@H](O)[C@@H](O)[C@H]2O)c(-c2ccc(O)cc2)oc2cc(O)cc(O)c12 | > 10 µM | 105% | 83.79% | > 10 µM | > 10 µM | > 10 µM | 80.4 µM | 97.5% |
| O=C1c2c(O)cc(O)cc2O[C@]2(c3ccc(O)cc3)O[C@]12c1c(O)cc(O)c2c(=O)c(O[C@@H]3O[C@H](CO)[C@@H](O)[C@H](O)[C@H]3O)c(-c3ccc(O)cc3)oc12 | > 10 µM | 107% | 90.12% | > 10 µM | > 10 µM | > 10 µM | 56.9 µM | 104% |
| O=C1c2c(O)cc(O)cc2O[C@@]2(c3ccc(O)cc3)O[C@@]12c1c(O)cc(O)c2c(=O)c(O[C@@H]3O[C@H](CO)[C@@H](O)[C@H](O)[C@H]3O)c(-c3ccc(O)cc3)oc12 | > 10 µM | 113% | 121.42% | > 10 µM | > 10 µM | > 10 µM | 33.3 µM | 110% |
| C[C@@H]1O[C@@H](O[C@H]2[C@H](Oc3c(-c4ccc(O)cc4)oc4cc(O)cc(O)c4c3=O)O[C@H](CO)[C@@H](O)[C@@H]2O)[C@H](O)[C@H](O)[C@H]1O | > 10 µM | 102% | 123.31% | > 10 µM | > 10 µM | > 10 µM | 31.7 µM | 103% |
| O=C1c2c(O)cc(O)cc2O[C@H](c2cc(O)c(O)c(O)c2)[C@H]1O [AMPELOPSIN] | > 10 µM | 110% | 172.04% | > 10 µM | > 10 µM | > 10 µM | 32.7 µM | 97% |
| O=c1c(O[C@@H]2O[C@H](CO)[C@@H](O)[C@H](O)[C@H]2O)c(-c2ccc(O)cc2)oc2cc(O)cc(O)c12 [ASTRAGALIN] | > 10 µM | 115% | 114.67% | > 10 µM | > 10 µM | > 10 µM | 23.5 µM | 97.5% |
| COc1cc([C@@H]2c3cc4c(cc3[C@@H](O[C@@H]3O[C@@H]5CO[C@@H](C)O[C@H]5[C@H](O)[C@H]3O)[C@H]3COC(=O)[C@H]23)OCO4)cc(OC)c1O [ETOPOSIDE] | 1.1 µM |  |  | 0.92 µM | 1.95 µM | 1.24 µM |  |  |
| O=c1c(O[C@@H]2O[C@H](CO)[C@@H](O)[C@H](O)[C@H]2O)c(-c2ccc(O)c(O)c2)oc2cc(O)cc(O)c12 [ISOQUERCETIN] | > 10 µM | 107% | 98.67% | > 10 µM | > 10 µM | > 10 µM | 55.6 µM | 95.6% |
| O=c1c(O)c(-c2ccc(O)cc2)oc2cc(O)cc(O)c12 [KAEMPFEROL] | > 10 µM | 97.2% | 115.98% | > 10 µM | > 10 µM | > 10 µM | 8.86 µM | 119% |
| C[C@@H]1O[C@@H](OC[C@H]2O[C@@H](Oc3c(-c4ccc(O)cc4)oc4cc(O)cc(O)c4c3=O)[C@H](O)[C@@H](O)[C@@H]2O)[C@H](O)[C@H](O)[C@H]1O [NICOTIFLOROSIDE] | > 10 µM | 99.6% | 97.59% | > 10 µM | > 10 µM | > 10 µM | 44.4 µM | 97.9% |
| O=c1c(O)c(-c2ccc(O)c(O)c2)oc2cc(O)cc(O)c12 [QUERCETIN] | > 10 µM | 103% | 118.77% | > 10 µM | > 10 µM | > 10 µM | 19.1 µM | 101% |
| C[C@@H]1O[C@@H](OC[C@H]2O[C@@H](Oc3c(-c4ccc(O)c(O)c4)oc4cc(O)cc(O)c4c3=O)[C@H](O)[C@@H](O)[C@@H]2O)[C@H](O)[C@H](O)[C@H]1O [RUTIN] | > 10 µM | 113% | 108.27% | > 10 µM | > 10 µM | > 10 µM | 24.3 µM | 99.2% |
| CCCCC/C=C/C(=O)CCc1ccc(O)c(OC)c1 [SHOGAOL] |  | 104% | 143.74% |  |  |  |  |  |
| CNC(=N)NCCC[C@H](N)C(=O)O [TILARGININE] |  |  |  |  |  |  | 21.2 µM | 120% |
